SMILES strings stand for the structures. Values after ≈ are worked out from the molar mass of the structure shown. Where only a bound is given, the exact number is not on record here.

Holding throughout (assay type): functional
One assay relates to Pichia kudriavzevii. Kind of assay: Antifungal activity against Candida krusei ATCC 6258. In a few lines:
(§1)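 MIC was determined in Sabouraud dextrose medium.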

The subject of assay [1] is Candida albicans. Nature of the assay: Antifungal activity against Candida albicans MY2323. In a few lines:
(§2)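 Wild-type C. albicans was tested alongside two heterozygote strains, each carrying a single copy of CLP1 or YSH1, to compare mechanism of action. The read-out was MIC.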

Assay [2] relates to Candida albicans. Nature of the assay: Antifungal activity against Candida albicans MY2323 expressing single copy of YSH1 gene. In a few lines:
as §2

The subject of a further assay is Nakaseomyces glabratus. Nature of the assay: Antifungal activity against Candida glabrata ATCC 90030. In a few lines: as §1
Assay [3] has as its system Candida albicans. Nature of the assay: Antifungal activity against Candida albicans MY2323 expressing single copy of CLP1 gene. Put shortly: as §2
The subject of a further assay is Clavispora lusitaniae. Kind of assay: Antifungal activity against Candida lusitaniae ATCC 34449. Put shortly:
as §1

The next assay deals with Candida parapsilosis. Kind of assay: Antifungal activity against Candida parapsilosis 22019. The note with it: Lodderomyces parapsilosis. Put shortly:
as §1

A further assay has as its system Candida tropicalis. Nature of the assay: Antifungal activity against Candida Candida tropicalis ATCC 750. In a few lines: as §1

As to `COC(=O)[C@]12Oc3cc4c(c(OC)c3C(=O)C1=C(O)[C@@H]1O[C@@H]1[C@@H]2O)-c1cccc2c(=O)on(c12)C4` [PARNAFUNGIN D], the MIC in the assay with Pichia kudriavzevii came out at 0.016 µg/mL (≈ 0.0334 µM); with Candida albicans [1], 0.016 µg/mL (≈ 0.0334 µM); in the assay with Candida albicans [2], 0.004 µg/mL (≈ 0.00834 µM); against Nakaseomyces glabratus, 5 µg/mL (≈ 10.4 µM); against Candida albicans [3] it was 0.004 µg/mL (≈ 0.00834 µM); with Clavispora lusitaniae, 0.16 µg/mL (≈ 0.334 µM). In addition, the MIC against Candida parapsilosis stood at 2.5 µg/mL (≈ 5.21 µM); with Candida tropicalis, 0.6 µg/mL (≈ 1.25 µM).

With `COC(=O)[C@]12Oc3cc4c(c(OC)c3C(=O)C1=C(O)CC[C@@H]2O)-c1cccc2c(=O)on(c12)C4` [PARNAFUNGIN A], the MIC is 0.08 µg/mL (≈ 0.172 µM) against Pichia kudriavzevii; 2 µg/mL (≈ 4.3 µM) in the assay on Candida albicans [1]; 0.03 µg/mL (≈ 0.0645 µM) against Candida albicans [2]; greater than 10 µg/mL in the assay on Nakaseomyces glabratus; 0.03 µg/mL (≈ 0.0645 µM) against Candida albicans [3]; 0.16 µg/mL (≈ 0.344 µM) in the assay with Clavispora lusitaniae. Moreover, the MIC in the assay on Candida parapsilosis is greater than 10 µg/mL; with Candida tropicalis, 2.5 µg/mL (≈ 5.37 µM).
